The source made the active and inactive calls. The rule behind the calls is not given here.
How the values were obtained:
[1] = target: 5-hydroxytryptamine receptor 4 (Homo sapiens) (UniProt Q13639); assay: Partial agonist activity at Rluc-tagged human 5-HT4 receptor expressed in human SH-5YSY cells co-expressing RGFP-fused to Gbeta1 assessed as inhibition of serotonin-induced coupling by BRET assay; format: functional, cell-based
[2] = target: 5-hydroxytryptamine receptor 4 (Cavia porcellus, UniProt O70528); assay: Displacement of [3H]GR113808 from serotonin 5-HT4 receptor in Dunkin-Hartley guinea pigs striatal nuclei membranes incubated for 30 mins by liquid scintillation counting
5-hydroxytryptamine receptor 4, sequence (O70528 whole entry): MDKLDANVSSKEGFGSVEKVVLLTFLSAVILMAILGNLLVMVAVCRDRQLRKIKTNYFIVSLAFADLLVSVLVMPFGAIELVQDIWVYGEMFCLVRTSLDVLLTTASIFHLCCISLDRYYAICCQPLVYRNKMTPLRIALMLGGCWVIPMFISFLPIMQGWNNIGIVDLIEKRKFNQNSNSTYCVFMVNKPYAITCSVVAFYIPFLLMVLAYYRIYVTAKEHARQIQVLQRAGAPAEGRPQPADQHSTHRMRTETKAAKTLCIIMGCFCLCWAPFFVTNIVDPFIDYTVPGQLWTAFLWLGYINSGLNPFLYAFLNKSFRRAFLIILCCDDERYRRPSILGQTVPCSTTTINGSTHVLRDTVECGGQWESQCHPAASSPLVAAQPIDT

[3] = target: 5-hydroxytryptamine receptor 4 (Homo sapiens) (UniProt Q13639); assay: Agonist activity at human 5-HT4R expressed in GloSensor-22F6 expressing 2B2 cells co-expressing Galpha-s assessed as increase in cAMP accumulation up to 60 mins by luminometry relative to control 5-HT; format: functional, cell-based
Method in brief: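 Cells carrying a cAMP luminescence biosensor were additionally transduced with Gαs and human 5-HT4R, then seeded at 25 x 10³ cells/well 24 h ahead. Ligands (up to 10 µM) were added with 1 mM final IBMX.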

5-hydroxytryptamine receptor 4 (Homo sapiens), sequence (Q13639 whole entry, the tested form may be a part): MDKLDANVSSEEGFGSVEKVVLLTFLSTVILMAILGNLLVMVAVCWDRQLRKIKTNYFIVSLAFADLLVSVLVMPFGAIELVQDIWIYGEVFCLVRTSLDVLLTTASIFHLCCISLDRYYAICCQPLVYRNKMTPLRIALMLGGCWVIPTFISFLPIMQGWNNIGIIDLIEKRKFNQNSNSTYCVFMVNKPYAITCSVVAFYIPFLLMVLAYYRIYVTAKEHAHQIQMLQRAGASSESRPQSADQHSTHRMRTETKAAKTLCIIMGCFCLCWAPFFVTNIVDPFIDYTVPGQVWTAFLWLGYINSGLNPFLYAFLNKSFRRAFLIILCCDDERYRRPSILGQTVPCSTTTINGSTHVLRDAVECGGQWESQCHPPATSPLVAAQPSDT

Q: For COc1cc(N)c(Cl)cc1C(=O)OCCN1CCCCC1, which Activity [1] is on record?
A: Active

Q: For COc1cc(N)c(Cl)cc1C(=O)OCCN1CCC(NC(=O)OC(C)(C)C)CC1, which Ki [2] is on record?
A: 30 nM

Q: What about the Ratio [3] of the same molecule?
A: 0.21

Q: What about the Activity [1] of the same molecule?
A: Active

Q: Which results are given for COc1cc(N)c(Cl)cc1C(=O)OCCN1CCC(NC(=O)NCCOCCOCCOCCOCCOCCOCCOCCOCCN=[N+]=[N-])CC1?
A: Ki [2]: 121 nM; Ratio [3]: 0.18; Activity [1]: Active

Q: How did the Ki [2] turn out when CCCCNC(=O)NC1CCN(CCOC(=O)c2cc(Cl)c(N)cc2OC)CC1 was run?
A: 13 nM

Q: What about the Ratio [3] of the same molecule?
A: 0.24

Q: What about the Activity [1] of the same molecule?
A: Active

Q: How did the Ki [2] turn out when COc1cc(N)c(Cl)cc1C(=O)OCCN1CCC(NC(=O)NCCOCCOCCNC(=O)NCC(=O)O)CC1 was run?
A: 61 nM

Q: What about the Ratio [3] of the same molecule?
A: 0.21

Q: And the Activity [1]?
A: Active

Q: With COc1cc(N)c(Cl)cc1C(=O)OCCN1CCC(NC(=O)NCCOCCOCCNC(=O)NC2CCN(CCOC(=O)c3cc(Cl)c(N)cc3OC)CC2)CC1 as the molecule, how does the Ki [2] read?
A: 4 nM

Q: And the Ratio [3]?
A: 0.28

Q: And the Activity [1]?
A: Active

Q: For COc1cc(N)c(Cl)cc1C(=O)N[C@H]1CCN(CCCOc2ccc(F)cc2)C[C@H]1OC, which Activity [1] is on record?
A: Active

Q: Which results are given for COc1cc(N)c(Cl)cc1C(=O)OCCN1CCC(NC(=O)NCCOCCOCCOCCOCCOCCOCCOCCOCCn2cc(CNC(=O)NCCCN(CCCCN(CCCNC(=O)NCc3cn(CCOCCOCCOCCOCCOCCOCCOCCOCCNC(=O)NC4CCN(CCOC(=O)c5cc(Cl)c(N)cc5OC)CC4)nn3)CCCNC(=O)NCc3cn(CCOCCOCCOCCOCCOCCOCCOCCOCCNC(=O)NC4CCN(CCOC(=O)c5cc(Cl)c(N)cc5OC)CC4)nn3)CCCNC(=O)NCc3cn(CCOCCOCCOCCOCCOCCOCCOCCOCCNC(=O)NC4CCN(CCOC(=O)c5cc(Cl)c(N)cc5OC)CC4)nn3)nn2)CC1?
A: Ki [2]: 4.5 nM; Ratio [3]: 0.14; Activity [1]: Active

Q: How did the Ki [2] turn out when COc1cc(N)c(Cl)cc1C(=O)OCCN1CCC(NC(=O)NCCOCCOCCOCCOCCOCCOCCOCCOCCn2cc(CNC(=O)NCCCN(C)CCCNC(=O)NCc3cn(CCOCCOCCOCCOCCOCCOCCOCCOCCNC(=O)NC4CCN(CCOC(=O)c5cc(Cl)c(N)cc5OC)CC4)nn3)nn2)CC1 was run?
A: 9 nM

Q: What about the Ratio [3] of the same molecule?
A: 0.16

Q: What about the Activity [1] of the same molecule?
A: Active

Q: Which Ki [2] does the source give for COc1cc(N)c(Cl)cc1C(=O)OCCN1CCC(NC(=O)NCCOCCOCCNC(=O)NCC(=O)OCc2ccccc2)CC1 here?
A: 4 nM

Q: What about the Ratio [3] of the same molecule?
A: 0.15

Q: And the Activity [1]?
A: Active

Q: COc1cc(N)c(Cl)cc1C(=O)OCCCN1CCCCC1 was tested. Which Ratio [3] did it give?
A: 0.09

Q: And the Activity [1]?
A: Active
